“Also recorded” adds a separate entry of the source. Where two headings read alike, the source gives them in different places. Blank lines part the entries; values can stand above or below the compound they belong to.
How the values were obtained:
[1] = tested on: IP6K / IPMK activity (InsP7, InsP5, InsP6 levels) in HCT116 cells; format: cell-based, human
IP6K = settings: prior report; cited from earlier work
[2] = tested on: AKT activity in 3T3-L1 preadipocytes; test: AKT activity; format: cell-based; settings: 3 h
Outline: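 Lysates were made in ice-cold Tris-HCl pH 7.4/NaCl/1% Triton X-100 with protease-phosphatase inhibitors and cleared at 4 °C. Blots of 20 µg protein were probed for p-AKT T308 and total AKT. Ratios were normalized to the per-gel sum; n=3, Dunnett ANOVA vs DMSO.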

[3] = tested on: IP6K activity (InsP levels) in HEK293 cells; test: HPLC analysis of InsP5, InsP6 and InsP7 levels in HEK293 cells; format: cell-based; settings: HEK293, 2.5 µM, 3.5 h
Outline: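 HEK293 cells were labeled with [³H]inositol (20 µCi/ml), then treated 3.5 h with 2.5 µM test compound in DMSO (0.1% final) or vehicle. Cells were quenched with perchloric acid, and extracted [³H]InsP5, InsP6 and InsP7 were resolved by CarboPac HPLC. Values are means ± standard errors, n=3; one-way ANOVA (Dunnett) vs DMSO control.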

[4] = tested on: AKT activity in HCT116 cells; test: AKT activity; format: cell-based, human; settings: 3 h
Outline: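 HCT116 cells, 1 day post-confluent, were exposed 3 h to 10 µM TNP, 2.5 µM test compound or DMSO vehicle (0.1% final). Cells were PBS-washed and lysed in cold Tris-HCl pH 7.4 buffer with 1% Triton X-100 plus protease-phosphatase inhibitors. Blots of 20 µg protein were probed for T308 p-AKT and total AKT. The p-AKT/total ratio was normalized to the gel sum; means ± standard errors, n=5, Dunnett ANOVA.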

[5] = cited from earlier work
hIP6K2 = target: T1, hIP6K2 (Homo sapiens, UniProt Q9UHH9); test: hIP6K2 Adapta TR-FRET kinase assay; format: biochemical; settings: for fold higher IC50 against hIP6K2 compared to 3: relative to compound 3; for fold higher IC50 against hIP6K2 compared to 5: relative to compound 5
T1 sequence (Q9UHH9 1-426): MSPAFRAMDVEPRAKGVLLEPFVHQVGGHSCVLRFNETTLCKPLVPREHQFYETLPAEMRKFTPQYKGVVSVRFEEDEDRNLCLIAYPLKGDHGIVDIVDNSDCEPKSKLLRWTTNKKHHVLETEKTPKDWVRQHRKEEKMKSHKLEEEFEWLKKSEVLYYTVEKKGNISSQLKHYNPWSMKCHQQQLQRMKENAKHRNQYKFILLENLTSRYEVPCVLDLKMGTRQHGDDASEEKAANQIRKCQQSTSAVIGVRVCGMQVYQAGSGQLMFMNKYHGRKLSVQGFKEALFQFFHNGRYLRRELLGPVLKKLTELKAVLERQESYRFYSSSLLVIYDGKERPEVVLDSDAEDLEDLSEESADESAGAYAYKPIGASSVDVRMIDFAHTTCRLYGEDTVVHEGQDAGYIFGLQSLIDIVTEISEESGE

hIPMK = hIPMK (Homo sapiens, UniProt Q8NFU5); test: hIPMK Adapta TR-FRET kinase assay; format: biochemical; settings: for fold higher IC50 (reduction in inhibitory activity) against hIPMK compared to 2: relative to compound 2
hIPMK, sequence (Q8NFU5 whole entry): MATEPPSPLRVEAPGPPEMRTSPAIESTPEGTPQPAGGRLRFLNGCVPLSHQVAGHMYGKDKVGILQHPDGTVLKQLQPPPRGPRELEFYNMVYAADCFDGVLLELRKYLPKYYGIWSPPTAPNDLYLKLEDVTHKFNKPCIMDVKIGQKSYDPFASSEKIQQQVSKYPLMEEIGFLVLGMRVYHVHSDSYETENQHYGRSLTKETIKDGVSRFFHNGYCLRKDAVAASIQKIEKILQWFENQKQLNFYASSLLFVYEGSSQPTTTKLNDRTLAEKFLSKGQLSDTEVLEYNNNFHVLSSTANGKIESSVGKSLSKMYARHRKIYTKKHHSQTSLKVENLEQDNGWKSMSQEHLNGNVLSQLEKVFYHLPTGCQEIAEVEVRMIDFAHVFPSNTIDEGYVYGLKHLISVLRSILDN

SMILES: O=c1c(O)c(-c2cc(O)c(O)c(O)c2)oc2cc(O)cc(O)c12 [Compound 1, Myricetin]
effect on InsP5 levels ([1]; HCT116, 2.5 µM, 3.5 hr): not significantly affected
effect on InsP6 levels ([1]; HCT116, 2.5 µM, 3.5 hr): not significantly affected
effect on InsP7 synthesis / levels ([1]; HCT116, 2.5 µM, 3.5 hr): inhibited InsP7 synthesis; also recorded: only slightly altered InsP7 levels
inhibition of IP6K (IP6K): inhibitor

SMILES: O=c1c(O)c(-c2ccc(O)c(O)c2)oc2cc(O)cc(O)c12 [Compound 2, Quercetin]
effect upon AKT activity (p-AKT T308 / total AKT) ([2]; 3T3-L1, 2.5 µM): increased
effect on InsP7 synthesis / levels ([1]; HCT116, 2.5 µM, 3.5 hr): inhibited InsP7 synthesis
effect on InsP5 ([1]; HCT116, 2.5 µM, time course): without significantly impacting
effect on InsP6 ([1]; HCT116, 2.5 µM, time course): without significantly impacting
reduction of InsP7 levels ([1]; HCT116, 2.5 µM, time course): 50 – 70%
time of greatest diminution in cellular InsP7 content ([1]; HCT116, 2.5 µM, time course): 30 min
total DPM of InsP7 peak ([1]; HCT116, 10 μM, 3.5 h, representative HPLC, control 2160): 195 DPM
total DPM of InsP5 peak ([1]; HCT116, 10 μM, 3.5 h, representative HPLC, control 14677): 10,989 DPM
total DPM of InsP6 peak ([1]; HCT116, 10 μM, 3.5 h, representative HPLC, control 36,327): 39521 DPM
effect on InsP6 levels ([1]; HCT116, 10 µM, 3.5 hr): not affected
reduction of InsP5 levels ([1]; HCT116, 10 µM, 3.5 hr): approx. 25%
effect on InsP7 levels, dose dependence ([1]; HCT116, 1–10 µM, 3.5 hr): dose-dependent reductions in InsP7 levels
effect on InsP5 levels [3]: not affected
effect on InsP6 levels [3]: not affected
effect on InsP7 levels [3]: reduced InsP7 levels
effect upon AKT activity (p-AKT T308 / total AKT) ([4]; HCT116, 2.5 µM): did not observe any statistically-significant effect
concentration recorded in the human small intestine and colon [5]: 2.5 µM
concentration in serum ([5]; even after dietary supplementation): ≤ 1 µM
inhibition of IP6K (IP6K): no inhibitory effect was observed

fold higher IC50 against hIP6K2 compared to 2 (hIP6K2; relative to compound 2): 1.9 fold
fold higher IC50 (reduction in inhibitory activity) against hIPMK compared to 2 (hIPMK): 2.4- to 3 fold
SMILES: O=c1cc(-c2ccc(O)c(O)c2)oc2cc(O)cc(O)c12 [Compound 3, Luteolin]
effect upon AKT activity (p-AKT T308 / total AKT) ([2]; 3T3-L1, 2.5 µM): increased
effect on InsP7 synthesis / levels ([1]; HCT116, 2.5 µM, 3.5 hr): inhibited InsP7 synthesis
effect on InsP5 levels [3]: not affected
effect on InsP6 levels [3]: not affected
effect on InsP7 levels [3]: reduced InsP7 levels
effect upon AKT activity (p-AKT T308 / total AKT) ([4]; HCT116, 2.5 µM): did not observe any statistically-significant effect

fold higher IC50 against hIP6K2 compared to 2 (hIP6K2; relative to compound 2): 3.6 fold
fold higher IC50 (reduction in inhibitory activity) against hIPMK compared to 2 (hIPMK): 2 fold
SMILES: O=c1c(O)c(-c2ccc(O)cc2)oc2cc(O)cc(O)c12 [Compound 4, Kaempferol]
effect on InsP5 levels ([1]; HCT116, 2.5 µM, 3.5 hr): not significantly affected
effect on InsP6 levels ([1]; HCT116, 2.5 µM, 3.5 hr): not significantly affected
effect on InsP7 synthesis / levels ([1]; HCT116, 2.5 µM, 3.5 hr): inhibited InsP7 synthesis

fold higher IC50 against hIP6K2 compared to 2 (hIP6K2; relative to compound 2): 10 fold
SMILES: O=c1cc(-c2ccc(O)cc2)oc2cc(O)cc(O)c12 [Compound 5, Apigenin]

SMILES: COc1cc(-c2oc3cc(O)cc(O)c3c(=O)c2O)ccc1O [Compound 6, Isorhamnetin]
effect on InsP5 levels ([1]; HCT116, 2.5 µM, 3.5 hr): not significantly affected
effect on InsP6 levels ([1]; HCT116, 2.5 µM, 3.5 hr): not significantly affected
effect on InsP7 synthesis / levels ([1]; HCT116, 2.5 µM, 3.5 hr): inhibited InsP7 synthesis

SMILES: COc1ccc(-c2cc(=O)c3c(O)cc(O)cc3o2)cc1O [Compound 7, Diosmetin]
effect upon AKT activity (p-AKT T308 / total AKT) ([2]; 3T3-L1, 2.5 µM): increased
effect on InsP7 synthesis / levels ([1]; HCT116, 2.5 µM, 3.5 hr): inhibited InsP7 synthesis; also recorded: most effective inhibitor of InsP7 levels
effect on InsP5 ([1]; HCT116, 2.5 µM, time course): no effect
effect on InsP6 ([1]; HCT116, 2.5 µM, time course): did not significantly alter
effect on InsP7 synthesis ([1]; HCT116, 2.5 µM, time course): most sustained inhibition of InsP7 synthesis
reduction in IP6K activity ([1]; intact HCT116 cells, 2.5 µM): > 70%
effect on InsP5 levels [3]: not affected
effect on InsP6 levels [3]: not affected
effect on InsP7 levels [3]: reduced InsP7 levels
effect upon AKT activity (p-AKT T308 / total AKT) ([4]; HCT116, 2.5 µM): did not observe any statistically-significant effect

SMILES: O=c1cc(-c2ccc(O)c(O)c2)oc2cccc(O)c12 [Compound 9, 5,3’,4’-Trihydroxyflavone]
fold higher IC50 against hIP6K2 compared to 3 (hIP6K2): 6 fold

fold higher IC50 against hIP6K2 compared to 5 (hIP6K2): 3 fold
SMILES: COc1cc(O)c2c(=O)cc(-c3ccc(O)cc3)oc2c1 [Compound 10, Genkwanin]

fold higher IC50 against hIP6K2 compared to 2 (hIP6K2; relative to compound 2): 2.6 fold
fold increase in selectivity for hIP6K2 (vs hIPMK) compared to 2 (hIP6K2; relative to compound 2): 2.4 fold
fold higher IC50 (reduction in inhibitory activity) against hIPMK compared to 2 (hIPMK): 6 fold
SMILES: COc1cc(O)c2c(=O)c(O)c(-c3ccc(O)c(O)c3)oc2c1 [Compound 11, Rhamnetin]
effect on InsP5 levels ([1]; HCT116, 2.5 µM, 3.5 hr): not significantly affected
effect on InsP6 levels ([1]; HCT116, 2.5 µM, 3.5 hr): not significantly affected
effect on InsP7 synthesis / levels ([1]; HCT116, 2.5 µM, 3.5 hr): inability of 11 to reduce InsP7

SMILES: O=C1C[C@@H](c2ccc(O)c(O)c2)Oc2cc(O)cc(O)c21 [Compound 16, Eriodictyol]
fold higher IC50 against hIP6K2 compared to 3 (hIP6K2): 19 fold
fold loss of activity against hIPMK compared to 3 (hIPMK; relative to compound 3): > 5.5 fold

fold higher IC50 against hIP6K2 compared to 5 (hIP6K2): at least 4 fold
SMILES: O=C1C[C@@H](c2ccc(O)cc2)Oc2cc(O)cc(O)c21 [Compound 17, Naringenin]

SMILES: O=[N+]([O-])c1ccc(CNc2nc(NCc3cccc(C(F)(F)F)c3)nc3[nH]cnc23)cc1 [TNP, N2-(m-(trifluoromethyl)benzyl) N6-(p-nitrobenzyl)purine, reference compound]
effect upon AKT activity (p-AKT T308 / total AKT) ([2]; 3T3-L1, 1 µM TNP): increased
effect upon AKT activity (p-AKT T308 / total AKT) ([4]; HCT116, 10 µM TNP): did not affect AKT activity

— article PMC6467728 (Journal of medicinal chemistry, 2019)
